This note sets out measurements from ChEMBL document CHEMBL4673212, “Investigation of synergistic antimicrobial effects of the drug combinations of meropenem and 1,2-benzisoselenazol-3(2H)-one derivatives on carbapenem-resistant Enterobacteriaceae producing NDM-1” (Eur J Med Chem, 2018).

Series [1] in a line: Covalent inhibition of Escherichia coli NDM-1 using nitrocefin as substrate.
The target in series [2] is Metallo-beta-lactamase type 2 (Klebsiella pneumoniae) (UniProt C7C422). The series can be described thus: Inhibition of wild type N-terminal His6-tagged Klebsiella pneumoniae NDM-1 expressed in Escherichia coli BL21 assessed as residual activity preincubated for 20 mins by rapid high dilution method relative to control. The essentials: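 Reversibility was tested by rapid high dilution: NDM-1 was preincubated 20 min with compound, then diluted. Residual nitrocefin hydrolysis was compared with an enzyme control lacking compound.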

The nature of series [3]: Toxicity in Galleria mellonella wax moth larve assessed as mortality at 10 mg/kg relative to control. The series is classed as organism-based. As to conditions: in vivo, read-out: Activity.
The test system of another series is L929. The series can be described thus: Cytotoxicity against mouse L929 cells assessed as increase in cell viability at 0.13 to 2 mg/ml measured after 48 hrs by MTT assay relative to control. The series is classed as cell-based. As to conditions: l929, 48 h, dose 0.13-2 mg/ml. The method, boiled down: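 MTT assay. HeLa or L929 cells were seeded at 1×10^4/well in DMEM with 10% FBS and grown 12 h at 37 °C. They were exposed to 0.13–2 mg/mL compound (DMSO stock) for 48 h, then given 0.5 mg/mL MTT for 3 h at 37 °C. Formazan was dissolved in DMSO and read at 490 nm. Survival % was blank-corrected against the 0.5% DMSO medium control.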
(In general: Tetrazolium assays rely on reduction of a dye to a coloured formazan, in cell work by metabolically active cells.)

The nature of series [4]: Toxicity in Galleria mellonella wax moth larve assessed as mortality at 2 mg/kg cotreated with 2 mg/kg meropenem relative to control. As to conditions: in vivo, read-out: Activity. The series is classed as organism-based. The essentials:
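G. mellonella larvae (250–300 mg, n=10) infected in the hemocoel at the last left proleg with E. cloacae EL10 at 2.5 × 10^5 CFU/larva in PBS. Treatment was injected at the next left proleg 1 h from inoculation: vehicle, single agents at 10 mg/kg, or combinations at 2+2 or 10+10 mg/kg. Larvae were held at 37 °C and scored every 12 h for 48 h (no response to stimuli = dead). Log-rank test. Three independent experiments.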

Molecules are shown by their SMILES. pKi: −log10 of the molar value.

Chain of Metallo-beta-lactamase type 2 (Klebsiella pneumoniae) (C7C422 whole entry): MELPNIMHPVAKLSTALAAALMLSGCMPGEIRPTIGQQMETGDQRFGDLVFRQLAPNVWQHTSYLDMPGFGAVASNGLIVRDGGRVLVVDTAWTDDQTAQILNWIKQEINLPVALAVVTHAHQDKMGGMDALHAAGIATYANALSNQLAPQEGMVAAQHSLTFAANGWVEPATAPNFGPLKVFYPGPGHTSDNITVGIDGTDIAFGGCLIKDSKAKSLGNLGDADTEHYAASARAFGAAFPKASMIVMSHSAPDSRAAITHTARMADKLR

The compound `O=c1c2ccccc2[se]n1-c1ccccc1` [EBSELEN] had a pKi in series [1] of 6.42.

As for `CC(C)(C)OC(=O)NCCn1[se]c2ccccc2c1=O`, the Activity in series [2] is 40%; with L929, 70%. Further, the mortality in series [3] and in series [4] was 100% each time.

By pKi is commonly meant −log10 of the Ki, conventionally taken in molar units. Low values mean a high Ki, high ones a low Ki.
